Consider 42 compounds from ChEMBL document CHEMBL1122847, “Antitrichomonal activity of mesoionic thiazolo[3,2-a]pyridines” (1985).

Values after ≈ are worked out from the molar mass of the structure shown.

In assay [1] the test system is Cricetinae gen. sp. Nature of the assay: Value is expressed as the ratio of (Tritrichomonas foetus) animals cured / total number(5) infected at day 1 post treatment after 4 days of treatment. The assay is classed as functional, Cricetulus griseus. An outline of the steps:
(§1)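 From day 3 postinfection, animals got one daily intravaginal 2% (w/w) propylene glycol cream dose plus two daily sc suspension doses (100 mg/kg) for 4 days. Vaginal washings (Kupferberg's medium) were taken days 1 and 4 posttreatment and checked microscopically for viable parasites.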

Assay [2] deals with Tritrichomonas suis. Nature of the assay: The minimum lethal concentration (MLC) against Trichomonas foetus. The class given is functional. A digest of the protocol: (§2)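 Broth microdilution in Kupferberg's medium (pH 7.2); compounds serially diluted 200–0.2 µg/mL in duplicate; each well inoculated with T. foetus at 15 parasites/mm3 in broth, overlaid with sterile mineral oil; 30 °C for 48 h; wells examined microscopically for viable parasites; MLC = lowest concentration without viable parasites; single values reflect consistent duplicate end points.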

The species entered for assay [3] is Mesocricetus auratus. Nature of the assay: Value is expressed as the ratio of (Tritrichomonas foetus) animals cured / total number(5) infected at day 4 post treatment after 4 days of treatment.
For assay [4], the system named is Cricetinae gen. sp. Nature of the assay: Value is expressed as the ratio of (Tritrichomonas foetus infected) animals cured / total number(5) infected at day 1 post treatment after 4 days of treatment. The class given is functional, Cricetulus griseus. A digest of the protocol:
as §1

The test system of assay [5] is Cricetinae gen. sp. Description: Value is expressed as the ratio of (Tritrichomonas foetus infected) animals cured / total number(5) infected at day 4 post treatment after 4 days of treatment. The assay is classed as functional, Cricetulus griseus. A digest of the protocol: as §1
For assay [6], the system named is Tritrichomonas suis. Description: The minimum lethal concentration (MLC) is determined in Trichomonas foetus. The assay is classed as functional. An outline of the steps:
as §2

Assay [7] is filed under the species Mesocricetus auratus. Description: Value is expressed as the ratio of (Tritrichomonas foetus infected) animals cured / total number(15) infected at day 1 post treatment after 4 days of treatment.
The species entered for assay [8] is Mesocricetus auratus. Description: Value is expressed as the ratio of (Tritrichomonas foetus infected) animals cured / total number(15) infected at day 4 post treatment after 4 days of treatment.

On to `[O-]c1c(-c2cccnc2)sc2cccc[n+]12`, for which the Activity in the assay with Cricetinae gen. sp. [1] and in the assay listed under Mesocricetus auratus [3] was 0 each time. In the assay on Tritrichomonas suis [2], the MLC was 12.5 µg/mL (≈ 54.8 µM).
As to `[O-]c1c(-c2ccc(Cl)cc2)sc2cccc[n+]12`, the Activity in the assay with Cricetinae gen. sp. [1] and in the assay listed under Mesocricetus auratus [3] was 0 each time. This compound returned an MLC in the assay with Tritrichomonas suis [2] of 25 µg/mL (≈ 95.5 µM).
`Nc1ccccc1-c1sc2cccc[n+]2c1[O-]` registered an MLC with Tritrichomonas suis [2] of 3.12 µg/mL (≈ 12.9 µM).
Still for that read-out and setting: next, `CC(C)(C)c1ccc(-c2sc3cccc[n+]3c2[O-])cc1`: 25 µg/mL (≈ 88.2 µM); `[O-]c1c(-c2ccccc2)sc2c(O)ccc[n+]12`: >200 µg/mL.
Take `COc1ccc(-c2sc3cccc[n+]3c2[O-])cc1`: the Activity in the assay with Cricetinae gen. sp. [1] and in the assay listed under Mesocricetus auratus [3] was 0 each time. Besides, in the assay on Tritrichomonas suis [2], the MLC is 6.25 µg/mL (≈ 24.3 µM).
On to `Cc1ccc(-c2sc3cccc[n+]3c2[O-])cc1`, for which the Activity in the assay on Cricetinae gen. sp. [1] and in the assay filed under Mesocricetus auratus [3] was 0 throughout. Besides, the MLC with Tritrichomonas suis [2] was 12.5 µg/mL (≈ 51.8 µM).
In the case of `O=[N+]([O-])c1ccc2sc(-c3ccccc3)c([O-])[n+]2c1`, the MLC in the assay on Tritrichomonas suis [2] is 200 µg/mL (≈ 735 µM).
The same measure, in the same setting: next, `O=[N+]([O-])c1ccc(-c2sc3cccc[n+]3c2[O-])cc1`: >200 µg/mL; `Cc1cccc2sc(-c3ccccc3)c([O-])[n+]12`: >200 µg/mL.
As to `[O-]c1c(-c2ccccc2)sc2nccc[n+]12`, the MLC with Tritrichomonas suis [2] was >200 µg/mL.
In the case of `O=[N+]([O-])c1ccc[n+]2c([O-])c(-c3ccccc3)sc12`, the Activity with Cricetinae gen. sp. [1] and in the assay filed under Mesocricetus auratus [3] was 0 each time. Further, in the assay on Tritrichomonas suis [2], the MLC stood at 0.8 µg/mL (≈ 2.94 µM).
As for `[O-]c1c(-c2ccccc2)sc2sc3ccccc3[n+]12`, the MLC with Tritrichomonas suis [2] is >200 µg/mL.
The same measure, in the same setting: with `O=[N+]([O-])c1cccc(-c2sc3cccc[n+]3c2[O-])c1` the figure was >200 µg/mL; with `[S-]c1c(-c2ccc(Cl)cc2)sc2cccc[n+]12`, >200 µg/mL.
On to `[O-]c1c(-c2ccccn2)sc2cccc[n+]12`, for which the Activity in the assay with Cricetinae gen. sp. [1] is 1; in the assay filed under Mesocricetus auratus [3], 0. In the assay on Tritrichomonas suis [2], this compound came in with an MLC of 25 µg/mL (≈ 110 µM).
Regarding `CCOC(=O)C(Sc1ccccn1)c1ccccc1` (stereo unspecified), the Activity in the assay on Cricetinae gen. sp. [4] and with Cricetinae gen. sp. [5] was 0 in each case. Also, the MLC with Tritrichomonas suis [2] was >200 µg/mL.
In the case of `[O-]c1c(-c2ccccc2Cl)sc2cccc[n+]12`, the Activity in the assay with Cricetinae gen. sp. [1] and in the assay listed under Mesocricetus auratus [3] was 0 each time. This compound also yielded an MLC in the assay on Tritrichomonas suis [2] of 100 µg/mL (≈ 382 µM).
Take `[S-]c1c(-c2ccccc2)sc2cccc[n+]12`: in the assay on Tritrichomonas suis [2], the MLC is >200 µg/mL.
With `Nc1ccc(-c2sc3cccc[n+]3c2[O-])cc1`, the Activity in the assay with Cricetinae gen. sp. [1] and in the assay filed under Mesocricetus auratus [3] was 0 in each case. This compound also showed an MLC in the assay on Tritrichomonas suis [2] of 1.6 µg/mL (≈ 6.6 µM).
Regarding `Nc1ccc[n+]2c([O-])c(-c3ccccc3)sc12`, in the assay with Tritrichomonas suis [2], the MLC was 200 µg/mL (≈ 825 µM).
Same read-out and setting: with `[O-]c1c(-c2ccccc2)sc2ccc3ccccc3[n+]12` the figure was >200 µg/mL.
The same measure, in the same setting: with `O=[N+]([O-])c1ccccc1-c1sc2cccc[n+]2c1[O-]` the figure was 25 µg/mL (≈ 91.8 µM).
Take `CN(C)c1ccc(-c2sc3cccc[n+]3c2[O-])cc1`: the Activity in the assay on Cricetinae gen. sp. [1] and in the assay listed under Mesocricetus auratus [3] was 0 throughout. In the assay on Tritrichomonas suis [2], the MLC worked out at 0.8 µg/mL (≈ 2.96 µM).
In the case of `O=C([N-]c1c(-c2ccccc2)sc2cccc[n+]12)c1ccccc1`, the MLC in the assay on Tritrichomonas suis [2] was >200 µg/mL.
For the compound `[O-]c1c(Sc2ccc(Cl)cc2)sc2cccc[n+]12`, the MLC in the assay with Tritrichomonas suis [2] was >200 µg/mL.
The same measure, in the same setting: with `[O-]c1c(/C=C/c2ccccc2)sc2cccc[n+]12` the figure was 200 µg/mL (≈ 789 µM).
As to `[O-]c1c(-c2ccncc2)sc2cccc[n+]12`, the Activity in the assay with Cricetinae gen. sp. [1] is 4; in the assay filed under Mesocricetus auratus [3], 0. For the same compound, in the assay with Tritrichomonas suis [2], the MLC came out at 50 µg/mL (≈ 219 µM).
`COc1ccc(-c2sc3cccc[n+]3c2[S-])cc1`: the MLC with Tritrichomonas suis [2] was >200 µg/mL.
As to `O=C([O-])C(Sc1ccccn1)c1ccccc1.[Na+]` (stereo unspecified), the Activity with Cricetinae gen. sp. [4] and in the assay with Cricetinae gen. sp. [5] was 0 throughout. For the same compound, in the assay with Tritrichomonas suis [2], the MLC was >200 µg/mL.
Regarding `[O-]c1c(-c2ccccc2)sc2cccc[n+]12`, the Activity with Cricetinae gen. sp. [1] and in the assay listed under Mesocricetus auratus [3] was 0 throughout. The MLC with Tritrichomonas suis [2] was found to be 12.5 µg/mL (≈ 55 µM).
`[O-]c1c(-c2ccccc2)oc2cccc[n+]12`: the Activity in the assay on Cricetinae gen. sp. [1] and in the assay filed under Mesocricetus auratus [3] was 0 throughout. Moreover, in the assay with Tritrichomonas suis [2], the MLC was >200 µg/mL.
In the case of `OC1=C(c2ccccc2)SC(c2ccccc2)N1c1ccccc1` (stereo unspecified), the MLC with Tritrichomonas suis [6] is >200 µg/mL.
As for `Nc1cccc(-c2sc3cccc[n+]3c2[O-])c1`, the MLC with Tritrichomonas suis [2] stood at 12.5 µg/mL (≈ 51.6 µM).
On the same count and under the same terms, next, `Nc1ccc2sc(-c3ccccc3)c([O-])[n+]2c1`: 100 µg/mL (≈ 413 µM); `CC(=O)Nc1ccc(-c2sc3cccc[n+]3c2[O-])cc1`: >200 µg/mL.
The same measure, in the same setting: next, `CC(=O)Nc1cccc(-c2sc3cccc[n+]3c2[O-])c1`: 200 µg/mL (≈ 703 µM); `CC(=O)[N-]c1c(-c2ccccc2)sc2cccc[n+]12`: >200 µg/mL; `Cc1cc[n+]2c([O-])c(-c3ccccc3)sc2c1`: 200 µg/mL (≈ 829 µM).
Turning to `[O-]c1c(-c2ccccc2)sc2cncc[n+]12`, the MLC in the assay with Tritrichomonas suis [2] is >200 µg/mL.
With `Br.[NH-]c1c(-c2ccccc2)sc2cccc[n+]12`, the MLC in the assay on Tritrichomonas suis [2] is >200 µg/mL.
For `Cc1ncc([N+](=O)[O-])n1CCO` [METRONIDAZOLE], the Activity in the assay filed under Mesocricetus auratus [7] and in the assay filed under Mesocricetus auratus [8] was 15 each time.
